The source of these data is the RNAGym collection of RNA variant scans (doi:10.1126/science.aae0568).

The chains are these.
B1: tRNA (parent)
chain: GUUCCGUUGGCGUAAUGGUAACGCGUCUCCCUCCUAAGGAGAAGACUGCGGGUUCGAGUCCCGUACGGAACG

Fewer inactive variants are shown than the library holds.

The variants in this data set derive from B1. Nature of the data set: yeast fitness relative to wild type (ratio to wild type); higher = fitter; tRNA-Arg(CCU), competitive growth, 37 C, YPD. In outline:
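Genotype frequency changes were the basis for Darwinian fitness relative to wild type. The frequencies came from 100-nucleotide paired-end sequencing of gene amplicons from the start population and each end population of pooled yeast strains with tRNA-Arg(CCU) gene variants at the native locus. Competition ran in YPD at 37°C for 24 hours in six replicates, genotypes needed ≥ 100 starting reads, and estimates < 0.5 were set to 0.5.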
Consider GUUCCAUUGGCGUUUUGGUAACGCGUCUCCGUCCUAAGGAGAAGACUGCGGGUUCGAGUCCCGUACGGAACG [G6A A14U A15U C31G], for which the yeast fitness stood at 0.668.

As for GUUCCGUUGGCGUAAUGGUAACGCGUCUCCCUCCUAAGGAGAAGACUGCGGGUCCGAGUCCCGUAGGGAACG [U54C C66G], the yeast fitness was found to be 0.803.

Take GUUCCGUUGGCGUAAUGGUAACGCGUGUCCCUCCUAAGGAGCAGACUGGGGGUUCGAGUCGCGUACGGAACG [C27G A42C C49G C61G]: the yeast fitness is 0.669.

GUUCCGUUGGCGUAAUGGUAACGAGUCUCCCUCCUGGGGAGAAGACUGCGGGUUCGAGUCCCGUACGGAACG [C24A A36G A37G]: the yeast fitness was no more than 0.5.

Turning to GUUCCGUCGGCGUAAUGGUAACGCGUCUCCCUCCUAAAGAGAAGACUGCGGAUUCGAGUCCCGUACGGAACG [U8C G38A G52A], the yeast fitness was no more than 0.5.

Take GUUCCGUUGGCGUAAUGGUAACGCGUCUCCCUCCUAAGGAGAAGACUGGGGGAUCGAGUCCCGUACGGAGCG [C49G U53A A70G]: the yeast fitness is no more than 0.5.

As for GUUCCGUUAGCGUAAUGGUAACGCGUGUCCGUCCUUAGGGGAAGACUACGGAUUCGAGUACCGUACGGAACG [G9A C27G C31G A36U A40G G48A G52A C60A], the yeast fitness amounted to 0.575.

As to GUUCUGUUGGUGUAAUGGUAACGCGUCUCCCUCAUAAGGAGAAGACUGCGGGUUCGAGUCCCGUACGGAACG [C5U C11U C34A], the yeast fitness was 0.558.

As for GUUCCGUUGGCGUAAUGGUAACGCGUCUCCAUCCUAAGGAGAAGUCUGCGGGUUCGAGUCCCGUACGGAUCG [C31A A45U A70U], the yeast fitness is 0.789.

Consider GUUCCGUUGGCGUAAUGGUAACGCGUCUUCCUCCUAAGGAGAGGACUGCGGGGUCGAGUCCCAUACGGAACG [C29U A43G U53G G63A], for which the yeast fitness is no more than 0.5.

On to GUUGCGUUGGCGUAAUGGUAACGCGUCUGCCUCCUAAGGAGAAGACUGCGGGUUCGCGUCCCGUACGGAACG [C4G C29G A57C], for which the yeast fitness is 0.612.

GUUCCGUUGGCGUAAUGGUAAUGCGUGUCCCUCCUAAGGAGAAGACUGCGGGUUCGAGUCCCGUACGGUACG [C22U C27G A69U]: the yeast fitness came out at 0.508.

GCUCCGUUGGCGUAAUGGUAACGCGUCUACCUCCUAAGGAGAAGACUGCGGGUUCGCGUCCCGUACGGAACG [U2C C29A A57C]: the yeast fitness is no more than 0.5.

Turning to GUUCCGUUAGCGUAAUGGUAACGCGUCUCCCUUCUAAGGAGCAGACUGCGGGUUCGAGUCCCGUACGGUACG [G9A C33U A42C A69U], the yeast fitness is no more than 0.5.

For GUUCCGUUGGCGUAAUGGUAACGCGUCUCCCUCCUAAGGAGGAGACUGCGGGUUCGACUCCCGUACGGAUCG [A42G G58C A70U], the yeast fitness stood at 0.748.

In the case of GUUCCGUUGGCGUAAUGGCAACGCGUCUCCCUCCUAAGGAGUAGACUGCGGGUUCGAGUCCCGUACGGAACG [U19C A42U], the yeast fitness worked out at 1.12.

GUUCCGUUGGCGUAAUGGUAACGCGGCUCCCUCCUAAGGAGAAGACUGCGGGAUCCAGUCCCAUACGGAACG [U26G U53A G56C G63A]: the yeast fitness is no more than 0.5.

Consider GUUCCGUUGGCGUAAUGGUAACGCGUCUCCCUCCUAAGGAGAAGAUUGCGGGCUCGAGUCCCGUACGGAACG [C46U U53C], for which the yeast fitness was 0.854.

Take GUUCCGUUGGCGUAGUGGUAACGCGUCUCCCUCCUAAGGAGAAGACUGCGGGUUCGAGUCCCGUACAGAACG [A15G G67A]: the yeast fitness came out at 0.868.

As for GGUCCGUUGGCGUAAUGGUAACGCGUCUCCCUCCUAAGGAGAAGACUGCGGGUUCGAGUCCCGUACGGAUCG [U2G A70U], the yeast fitness is 0.917.

GUUCCGUUGGGGUAAUGGUAACGCGUCUCCCUCCUAAGGAGAAGACUGCGGGUUCGUGUCCCGUACGGAACG [C11G A57U]: the yeast fitness was no more than 0.5.

Take GUUCCCUUGGCGUAAUGGUAACGCGUCUCCCUCGUAAGGAGAAGACUGCGGGUUCGAGUCCCGUGCGGAACG [G6C C34G A65G]: the yeast fitness is no more than 0.5.

GUUUCGUUGGCGUAAUGGUAACGCGUUUCCGUCCUAAGGAGAAGACUGCGGGUUUGAGUCCCGUACGGAACG [C4U C27U C31G C55U]: the yeast fitness was no more than 0.5.

With GUUCCGUUGGCGUAAUGGUCACGCGUCUCUCUCCUAAGGAGAAGACUGCGGGUUCGAGUCCCGUACGGAACG [A20C C30U], the yeast fitness worked out at 0.903.

Consider GUUCCGUUGGAGUAAUGGUAACGCGUCCCCCUCCUAAGGAGAGGACUGCGGGUUCGAGUCCCGUCCGGAACG [C11A U28C A43G A65C], for which the yeast fitness is no more than 0.5.

With GUUCCCUUGGCGUAAUGGUAACGCCUCUCCCUCCUAUGCAGAAGACUGCGGGUUCGAGUCCGGUACGGAACG [G6C G25C A37U G39C C62G], the yeast fitness was no more than 0.5.

On to GUCCGGUUGGCGUAAUGGUAACGCGUCUCCCUCCUAAAGAGAAGACUGCGGGUUCGAGUCCCGUACGGAACG [U3C C5G G38A], for which the yeast fitness is no more than 0.5.

Regarding GUUCCAUUGGCAUAACGGUAACGCGUCUCCCUCCUAAGGAGAAGACUGCGGGUUCGAGUCCCGUACGGAACG [G6A G12A U16C], the yeast fitness was 0.537.

As for GUUCCGUUGGCGUAUUGGUAACGCGUCUCCCUCCUAAGGAGAAGACUGCGGGUUCGAGUGCCGUAGGGAACG [A15U C60G C66G], the yeast fitness was no more than 0.5.

GUUCCGUUGGCGUAAUGGUAACGCGUCUCCGUCCUAAGGAGAAGACUGCGGGUUCGACUCCCGUACGGAACG [C31G G58C]: the yeast fitness is 0.88.

As to GUUCCGUCGGCGUAAUGGUAACGCGUCUCCCUCCUUAAGAGAAGACUGCGGGUUCGAGUCCCGUACGCAACG [U8C A36U G38A G68C], the yeast fitness was no more than 0.5.

Take GUUCCGUUGACGUAAUGGUAACGAGUCUCCCUCCUAAGGAGAAGCCUGCGGGUUCGUGUCCCGUACGGAACG [G10A C24A A45C A57U]: the yeast fitness was determined as 0.63.

With GUUCCAUUGGAGUAAUGGUAAGGCGUCUCCCUCCUAAGGAGAAGACUGCGGGUUCGAGUCCCGUACGGAACG [G6A C11A C22G], the yeast fitness is no more than 0.5.

GUUCCGUUGGCGUAAUGGUAACGCGUCUCCAUCCUAAGGAGAAGACUGCGGGUUCGAGUCCAGUACGGAACG [C31A C62A]: the yeast fitness was found to be 0.6.

Consider GUUCCGUUGGCGUAAUGGUAACGCGUCUCCCUCCUAAGCAGAUGACUGCGGGCUCGAGUCCCGUACGGAACG [G39C A43U U53C], for which the yeast fitness was 0.606.

Take GUUCCGUUGGCGUAAUGGUAACGCGUCUCCCUCCAAUGGAGAAGACUGCGGAUUCGAGCCCCGUAAAGAACG [U35A A37U G52A U59C C66A G67A]: the yeast fitness is no more than 0.5.

As for GUUCCGUUCGCGUAAUGGUAACGCGUCUCCCUCCUAUGGAGAAGACUGCGGGUUCGAGUCCCGUACGGAACG [G9C A37U], the yeast fitness was determined as 0.663.
